In ChEMBL document CHEMBL2380211, “Conformational restriction in a series of GPR119 agonists: differences in pharmacology between mouse and human” (Bioorg Med Chem Lett, 2013):
Converted amounts (≈) assume the structure as drawn.

Columns and labels:
Mus musculus = assay: Antidiabetic activity in C57BL6/JAX mouse assessed as reduction in blood glucose AUC at 50 mg/kg administered 30 mins prior to glucose challenge measured up to 90 mins by OGTT relative to control; assay type: functional; parameters: scale not given: the % may be the effect or the level left
How it was run: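 C57BL6/JAX mice given compound at 50 mg/kg, 30 min before a 2 g/kg oral glucose load. Blood glucose followed to 90 min. Value is the % reduction in blood glucose AUC.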

[1] = Plasma clearance in rat at 2 mg/kg, iv and 5 mg/kg, po; assay type: ADME, organism-based
How it was run: (§1)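 Rats dosed at 2 mg/kg IV in 5% DMSO:95% hydroxypropyl beta cyclodextrin, and at 5 mg/kg orally as a 0.1% pluronic F127 suspension, both at 5 mL/kg.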

[2] = Intrinsic clearance in rat hepatocytes measured per 10^6 cells; assay type: ADME, cell-based, Hepatocyte; settings: read-out: CLH
[3] = Volume of distribution at steady state in rat at 2 mg/kg, iv and 5 mg/kg, po; assay type: ADME, organism-based; settings: in vivo, read-out: Vdss; how it was run: as §1
[4] = Half life in rat at 5 mg/kg, po; assay type: ADME, organism-based; parameters: dose 5 mg/kg, route oral; settings: in vivo; how it was run: as §1
[5] = 1-octanol-aqueous phosphate buffer distribution coefficient, log D of the compound at pH 7.4 after 30 mins by shake-flask method; assay type: physicochemical
How it was run: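 Partition of compound between 1-octanol and aqueous phosphate buffer, pH 7.4.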

[6] = AUC in rat at 2 mg/kg, iv and 5 mg/kg, po; assay type: ADME, organism-based; settings: plasma; how it was run: as §1
[7] = Half life in rat at 2 mg/kg, iv; assay type: ADME, organism-based; parameters: dose 2 mg/kg, route intravenous; settings: in vivo; how it was run: as §1
[8] = Apparent permeability from basolateral to apical side in MDCK cells at 10 uM; assay type: ADME, cell-based, Canis lupus familiaris; settings: dog
How it was run: (§2)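 Compound incubated at 10 µM with cultured MDCK epithelial cells. Apparent permeability measured in both directions, A-B and B-A.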

[9] = Oral bioavailability in rat at 5 mg/kg; assay type: ADME, organism-based; settings: in vivo; how it was run: as §1
[10] = Apparent permeability from apical to basolateral side in MDCK cells at 10 uM; assay type: ADME, cell-based, Canis lupus familiaris; settings: dog; how it was run: as §2
[11] = biological target: T1, Glucose-dependent insulinotropic receptor (Homo sapiens, UniProt Q8TDV5); assay: Displacement of [3H]-N-(2-fluoro-4-methylsulfonyl-phenyl)-6-[4-(3-isopropyl-1,2,4-oxadiazol-5-yl)-1-piperidyl]-5-nitro-pyrimidin-4-amine from human GPR119 overexpressed in baculovirus infected Sf21 cell membranes after 120 mins by scintillation counting analysis
T1 sequence (Q8TDV5 whole entry): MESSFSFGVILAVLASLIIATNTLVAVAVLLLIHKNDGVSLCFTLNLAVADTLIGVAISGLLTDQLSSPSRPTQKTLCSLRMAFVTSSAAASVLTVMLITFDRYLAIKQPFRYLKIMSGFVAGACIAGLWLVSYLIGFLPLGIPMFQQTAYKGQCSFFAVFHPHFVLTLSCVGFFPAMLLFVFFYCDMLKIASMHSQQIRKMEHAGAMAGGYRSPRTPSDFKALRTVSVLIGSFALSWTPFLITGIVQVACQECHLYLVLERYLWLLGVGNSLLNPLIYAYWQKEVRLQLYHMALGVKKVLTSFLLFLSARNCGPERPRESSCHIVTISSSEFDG

[12] = biological target: T1, Glucose-dependent insulinotropic receptor; assay: Agonist activity at human GPR119 overexpressed in HEK293S cells assessed as change in cAMP level after 45 mins by HTRF assay; assay type: functional, cell-based
[13] = biological target: T2, Glucose-dependent insulinotropic receptor (Mus musculus, UniProt Q7TQP3); assay: Displacement of [3H]-N-(2-fluoro-4-methylsulfonyl-phenyl)-6-[4-(3-isopropyl-1,2,4-oxadiazol-5-yl)-1-piperidyl]-5-nitro-pyrimidin-4-amine from mouse GPR119 overexpressed in baculovirus infected Sf21 cell membranes after 120 mins by scintillation counting analysis
T2 sequence (Q7TQP3 whole entry): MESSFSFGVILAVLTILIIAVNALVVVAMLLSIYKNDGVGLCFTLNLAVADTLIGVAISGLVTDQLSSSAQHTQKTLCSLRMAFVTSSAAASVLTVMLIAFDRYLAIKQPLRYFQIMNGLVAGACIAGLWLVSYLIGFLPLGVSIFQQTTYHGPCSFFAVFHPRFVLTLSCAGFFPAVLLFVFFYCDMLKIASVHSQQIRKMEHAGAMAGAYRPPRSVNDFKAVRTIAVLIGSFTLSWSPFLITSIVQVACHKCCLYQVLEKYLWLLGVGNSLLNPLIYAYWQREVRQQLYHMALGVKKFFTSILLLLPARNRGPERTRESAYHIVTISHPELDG

[14] = biological target: T2, Glucose-dependent insulinotropic receptor; assay: Agonist activity at mouse GPR119 overexpressed in HEK293S cells assessed as change in cAMP level after 45 mins by HTRF assay; assay type: functional, cell-based
[15] = Fraction unbound in mouse plasma by equilibrium dialysis method; assay type: ADME, cell-free
Cytochrome P450 2D6 = Cytochrome P450 2D6 (Homo sapiens, UniProt P10635); assay: Inhibition of CYP2D6 (unknown origin); assay type: ADME
Cytochrome P450 2D6, sequence (P10635 whole entry): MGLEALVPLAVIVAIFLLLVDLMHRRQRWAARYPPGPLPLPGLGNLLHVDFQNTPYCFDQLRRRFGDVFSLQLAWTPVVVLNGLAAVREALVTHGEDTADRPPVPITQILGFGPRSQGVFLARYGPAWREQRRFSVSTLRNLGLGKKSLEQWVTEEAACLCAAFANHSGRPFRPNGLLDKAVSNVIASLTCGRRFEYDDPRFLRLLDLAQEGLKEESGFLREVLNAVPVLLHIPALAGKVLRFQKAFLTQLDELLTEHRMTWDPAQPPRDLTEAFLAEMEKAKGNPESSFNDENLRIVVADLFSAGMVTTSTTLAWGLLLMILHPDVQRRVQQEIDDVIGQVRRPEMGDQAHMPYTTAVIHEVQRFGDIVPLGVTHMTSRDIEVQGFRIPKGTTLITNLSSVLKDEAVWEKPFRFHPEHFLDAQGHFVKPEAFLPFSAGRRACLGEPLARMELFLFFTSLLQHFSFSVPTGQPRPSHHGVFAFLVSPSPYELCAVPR

[16] = Fraction unbound in rat plasma by equilibrium dialysis method; assay type: ADME, cell-free
Cytochrome P450 3A4 = Cytochrome P450 3A4 (Homo sapiens, UniProt P08684); assay: Inhibition of CYP3A4 (unknown origin); assay type: ADME
Cytochrome P450 3A4, sequence (P08684 whole entry): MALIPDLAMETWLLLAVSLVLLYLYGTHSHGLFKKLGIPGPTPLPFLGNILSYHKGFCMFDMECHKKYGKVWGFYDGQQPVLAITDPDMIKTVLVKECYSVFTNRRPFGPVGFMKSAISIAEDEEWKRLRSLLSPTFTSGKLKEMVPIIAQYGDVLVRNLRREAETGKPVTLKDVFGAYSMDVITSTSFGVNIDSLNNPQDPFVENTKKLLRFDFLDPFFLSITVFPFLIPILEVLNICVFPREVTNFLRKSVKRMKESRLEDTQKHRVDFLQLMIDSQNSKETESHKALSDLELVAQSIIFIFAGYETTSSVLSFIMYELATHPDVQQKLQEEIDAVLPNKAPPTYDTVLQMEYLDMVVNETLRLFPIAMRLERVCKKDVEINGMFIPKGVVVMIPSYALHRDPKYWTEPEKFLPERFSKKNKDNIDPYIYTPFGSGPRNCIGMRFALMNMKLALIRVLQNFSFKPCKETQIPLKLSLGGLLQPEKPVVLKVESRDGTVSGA

[17] = biological target: Voltage-gated inwardly rectifying potassium channel KCNH2 (Homo sapiens, UniProt Q12809); assay: Inhibition of human ERG by IonWorks assay
Voltage-gated inwardly rectifying potassium channel KCNH2, sequence (Q12809 whole entry): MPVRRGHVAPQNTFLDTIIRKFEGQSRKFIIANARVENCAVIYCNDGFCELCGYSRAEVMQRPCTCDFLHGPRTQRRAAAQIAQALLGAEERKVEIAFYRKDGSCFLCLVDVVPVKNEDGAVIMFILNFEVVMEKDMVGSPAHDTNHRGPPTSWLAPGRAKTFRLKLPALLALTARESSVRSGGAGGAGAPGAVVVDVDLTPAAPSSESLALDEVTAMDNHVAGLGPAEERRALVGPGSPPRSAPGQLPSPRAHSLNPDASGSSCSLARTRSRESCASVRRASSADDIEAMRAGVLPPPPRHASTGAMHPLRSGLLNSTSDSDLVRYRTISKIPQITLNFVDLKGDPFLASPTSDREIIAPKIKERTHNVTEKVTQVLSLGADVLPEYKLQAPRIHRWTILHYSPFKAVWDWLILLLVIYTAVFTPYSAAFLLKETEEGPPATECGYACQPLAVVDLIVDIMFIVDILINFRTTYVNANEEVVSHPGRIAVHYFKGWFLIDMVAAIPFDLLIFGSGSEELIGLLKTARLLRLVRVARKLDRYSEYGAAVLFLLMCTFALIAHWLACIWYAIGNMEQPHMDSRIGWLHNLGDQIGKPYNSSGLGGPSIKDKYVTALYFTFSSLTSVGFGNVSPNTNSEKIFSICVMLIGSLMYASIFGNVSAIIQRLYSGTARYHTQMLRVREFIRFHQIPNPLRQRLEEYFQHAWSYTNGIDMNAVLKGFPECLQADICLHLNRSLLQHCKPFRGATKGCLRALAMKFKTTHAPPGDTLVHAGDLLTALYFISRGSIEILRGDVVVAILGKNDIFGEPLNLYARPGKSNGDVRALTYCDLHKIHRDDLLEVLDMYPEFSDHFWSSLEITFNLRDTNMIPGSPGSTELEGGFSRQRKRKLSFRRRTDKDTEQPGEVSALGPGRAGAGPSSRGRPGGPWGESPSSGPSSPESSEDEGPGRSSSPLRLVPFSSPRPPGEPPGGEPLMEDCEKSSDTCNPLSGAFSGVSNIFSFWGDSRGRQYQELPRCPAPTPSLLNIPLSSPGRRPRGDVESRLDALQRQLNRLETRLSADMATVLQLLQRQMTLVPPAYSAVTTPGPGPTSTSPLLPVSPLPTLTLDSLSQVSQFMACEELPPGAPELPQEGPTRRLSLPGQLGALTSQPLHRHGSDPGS

Cytochrome P450 2C19 = Cytochrome P450 2C19 (Homo sapiens, UniProt P33261); assay: Inhibition of CYP2C19 (unknown origin); assay type: ADME
Cytochrome P450 2C19, sequence (P33261 whole entry): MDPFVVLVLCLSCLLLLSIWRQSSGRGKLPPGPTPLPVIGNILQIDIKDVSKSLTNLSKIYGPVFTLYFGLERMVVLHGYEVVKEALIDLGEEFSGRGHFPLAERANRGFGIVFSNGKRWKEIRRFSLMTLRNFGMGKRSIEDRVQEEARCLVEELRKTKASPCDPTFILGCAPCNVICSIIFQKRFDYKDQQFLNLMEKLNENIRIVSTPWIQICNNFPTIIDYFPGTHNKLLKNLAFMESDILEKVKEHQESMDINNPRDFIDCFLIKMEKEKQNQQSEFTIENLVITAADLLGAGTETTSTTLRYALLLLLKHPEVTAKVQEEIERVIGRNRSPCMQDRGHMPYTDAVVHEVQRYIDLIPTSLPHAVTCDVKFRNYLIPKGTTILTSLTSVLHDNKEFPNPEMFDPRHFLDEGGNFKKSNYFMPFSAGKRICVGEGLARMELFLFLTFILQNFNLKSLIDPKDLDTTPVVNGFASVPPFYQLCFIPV

Cytochrome P450 2C9 = Cytochrome P450 2C9 (Homo sapiens, UniProt P11712); assay: Inhibition of CYP2C9 (unknown origin); assay type: ADME
Cytochrome P450 2C9, sequence (P11712 whole entry): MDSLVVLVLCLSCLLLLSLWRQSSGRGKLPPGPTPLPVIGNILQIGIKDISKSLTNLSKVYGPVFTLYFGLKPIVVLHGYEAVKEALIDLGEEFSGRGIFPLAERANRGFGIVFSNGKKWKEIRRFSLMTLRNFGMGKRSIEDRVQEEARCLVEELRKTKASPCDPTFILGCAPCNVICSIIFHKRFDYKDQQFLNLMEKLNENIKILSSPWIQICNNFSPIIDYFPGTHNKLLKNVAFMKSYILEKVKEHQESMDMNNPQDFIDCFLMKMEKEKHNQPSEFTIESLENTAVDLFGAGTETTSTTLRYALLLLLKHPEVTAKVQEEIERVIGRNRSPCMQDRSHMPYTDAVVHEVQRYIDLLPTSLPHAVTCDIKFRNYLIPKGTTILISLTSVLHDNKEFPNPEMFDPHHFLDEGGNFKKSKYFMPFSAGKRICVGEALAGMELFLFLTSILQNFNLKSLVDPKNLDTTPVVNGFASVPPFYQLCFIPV

Cytochrome P450 1A2 = biological target: T3, Cytochrome P450 1A2 (Homo sapiens, UniProt P05177); assay: Inhibition of CYP1A2 (unknown origin); assay type: ADME
T3 sequence (P05177 whole entry): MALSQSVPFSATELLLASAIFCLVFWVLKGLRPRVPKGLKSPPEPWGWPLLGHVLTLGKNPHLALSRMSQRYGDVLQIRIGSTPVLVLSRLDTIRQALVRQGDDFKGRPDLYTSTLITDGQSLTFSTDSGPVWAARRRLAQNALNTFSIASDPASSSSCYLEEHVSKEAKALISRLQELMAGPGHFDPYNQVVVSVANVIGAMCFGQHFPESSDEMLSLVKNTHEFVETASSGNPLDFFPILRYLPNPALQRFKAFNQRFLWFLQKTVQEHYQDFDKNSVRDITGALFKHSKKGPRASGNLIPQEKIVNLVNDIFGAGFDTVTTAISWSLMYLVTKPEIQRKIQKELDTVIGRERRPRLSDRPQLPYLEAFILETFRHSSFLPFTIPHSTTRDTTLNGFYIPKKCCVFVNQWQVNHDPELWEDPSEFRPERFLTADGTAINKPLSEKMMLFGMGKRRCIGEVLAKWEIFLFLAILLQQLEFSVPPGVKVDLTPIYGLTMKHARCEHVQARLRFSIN

[18] = Aqueous solubility of the compound in phosphate buffer at pH 7.4 at 25 degC after 24 hrs by LC-UV analysis; assay type: physicochemical

Compound: C[C@@H]1CN(C(=O)OCC(F)(F)F)CCN1c1ncc(OCc2ccncc2C#N)cn1
- Activity (Mus musculus): 10%
- clearance [1]: 14 mL/min/kg
- hepatocyte CLint [2]: 27 µL/min/1e6 cells
- Vd [3]: 1.1 L/kg
- half-life [4]: 2.2 h
- logD at 0.5 h [5]: 3
- AUC [6]: 3.2 µM·h
- half-life [7]: 1.4 h
- Papp B→A at 10 µM [8]: 10 ×10⁻⁶ cm/s
- bioavailability [9]: 27%
- Papp A→B at 10 µM [10]: 19 ×10⁻⁶ cm/s

Compound: CC(C)(C)OC(=O)N1CC2CCC(C1)N2c1ncc(OCc2ccc(S(C)(=O)=O)cc2)cn1
- IC50 [11]: 92 nM
- EC50 [12]: 79 nM
- IC50 [13]: 72 nM

Compound: CC(C)(C)OC(=O)N1C2CCC1CN(c1ncc(OCc3ccc(S(C)(=O)=O)cc3)cn1)C2
- IC50 [11]: 3 nM
- EC50 [12]: 11 nM
- IC50 [13]: 5 nM

Compound: CC(C)(C)OC(=O)N1C2CCC1CN(c1ncc(OCc3ccncc3C#N)cn1)C2
- IC50 [11]: 1 nM
- EC50 [12]: 4 nM
- IC50 [13]: 9 nM

Compound: N#Cc1cnccc1COc1cnc(N2CCN(C(=O)OC3CC(F)(F)C3(F)F)CC2)nc1 (configuration not stated)
- Activity (Mus musculus): 30%
- IC50 [11]: 25 nM
- EC50 [12]: 20 nM
- EC50 [14]: 252 nM
- IC50 [13]: 758 nM

Compound: C[C@@H]1CN(C(=O)OC2CC(F)(F)C2(F)F)CCN1c1ncc(OCc2ccncc2C#N)cn1 (some centres not stated)
- IC50 [11]: 6 nM
- EC50 [12]: 6 nM
- EC50 [14]: 84 nM
- IC50 [13]: 694 nM

Compound: N#Cc1cnccc1COc1cnc(N2CC3CCC(C2)N3C(=O)OC2CC(F)(F)C2(F)F)nc1 (configuration not stated)
- Activity (Mus musculus): 3%
- IC50 [11]: 9 nM
- EC50 [12]: 7 nM
- IC50 [13]: 65 nM

Compound: N#Cc1cnccc1COc1cnc(N2CCN(C(=O)OCC(F)(F)F)CC2)nc1
- Activity (Mus musculus): 21%
- fraction unbound [15]: 0.094
- clearance [1]: 22 mL/min/kg
- IC50 [11]: 18 nM
- hepatocyte CLint [2]: 12 µL/min/1e6 cells
- Vd [3]: 5.3 L/kg
- half-life [4]: 2.1 h
- IC50 (Cytochrome P450 2D6): > 30000 nM
- fraction unbound [16]: 0.051
- IC50 (Cytochrome P450 3A4): > 30000 nM
- IC50 [17]: 10000 nM
- logD at 0.5 h [5]: 3
- AUC [6]: 4 µM·h
- EC50 [12]: 47 nM
- IC50 (Cytochrome P450 2C19): > 30000 nM
- IC50 (Cytochrome P450 2C9): > 30000 nM
- half-life [7]: 3.9 h
- EC50 [14]: 698 nM
- IC50 [13]: 4990 nM
- bioavailability [9]: 48%
- Papp A→B at 10 µM [10]: 32 ×10⁻⁶ cm/s
- IC50 (Cytochrome P450 1A2): > 30000 nM
- solubility at 24 h [18]: 3.3 µM (≈ 1.39 µg/mL)

Compound: N#Cc1cnccc1COc1cnc(N2CC3CCC(C2)N3C(=O)OCC(F)(F)F)nc1
- Activity (Mus musculus): 6%
- fraction unbound [15]: 0.096
- clearance [1]: 11 mL/min/kg
- IC50 [11]: 8 nM
- hepatocyte CLint [2]: 13 µL/min/1e6 cells
- Vd [3]: 1 L/kg
- half-life [4]: 2.6 h
- IC50 (Cytochrome P450 2D6): > 30000 nM
- fraction unbound [16]: 0.065
- IC50 (Cytochrome P450 3A4): > 30000 nM
- logD at 0.5 h [5]: 3
- AUC [6]: 2.1 µM·h
- EC50 [12]: 9 nM
- IC50 (Cytochrome P450 2C19): > 30000 nM
- IC50 (Cytochrome P450 2C9): > 30000 nM
- half-life [7]: 1.7 h
- EC50 [14]: 20 nM
- Papp B→A at 10 µM [8]: 20 ×10⁻⁶ cm/s
- IC50 [13]: 104 nM
- bioavailability [9]: 17%
- Papp A→B at 10 µM [10]: 25 ×10⁻⁶ cm/s
- IC50 (Cytochrome P450 1A2): > 30000 nM
- solubility at 24 h [18]: 3.8 µM (≈ 1.7 µg/mL)

Compound: CC(C)c1nc(N2CCN(c3ncc(OCc4ccncc4C#N)cn3)CC2)no1
- IC50 [11]: 12 nM
- EC50 [12]: 19 nM
- EC50 [14]: 242 nM
- IC50 [13]: 2720 nM

Compound: CC(C)c1nc(N2C3CCC2CN(c2ncc(OCc4ccncc4C#N)cn2)C3)no1
- IC50 [11]: 4 nM
- EC50 [12]: 11 nM
- EC50 [14]: 45 nM
- IC50 [13]: 122 nM
